In ChEMBL document CHEMBL1158122, “Anti-inflammatory, anti-tumor-promoting, and cytotoxic activities of constituents of marigold (Calendula officinalis) flowers” (J Nat Prod, 2006):

Key:
HOP-92 = assay: Cytotoxicity against human HOP-92 cells after 48 hrs by SRB assay; assay type: functional; conditions: HOP-92, 48 h
MCF7 = assay: Cytotoxicity against human MCF7 cells after 48 hrs by SRB assay; assay type: functional; conditions: MCF7, 48 h
KM12 = assay: Cytotoxicity against human KM12 cells after 48 hrs by SRB assay; assay type: functional; conditions: KM12, 48 h
UO-31 = assay: Cytotoxicity against human UO-31 cells after 48 hrs by SRB assay; assay type: functional; conditions: UO-31, 48 h
In short: (§1)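 Tested in the NCI panel of 60 human tumour cell lines covering lung, colon, melanoma, renal, ovarian, breast and leukaemia. At least five concentrations were run in 10-fold dilutions starting from 10^-4 M. Exposure was continuous for 48 h. Growth or viability was estimated by sulforhodamine B protein staining, and GI50 values were reported.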

[1] = Cytotoxicity against human Raji cells assessed as cell viability at 100 molar ratio; assay type: cell-based; conditions: read-out: Activity
In short: (§2)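 Raji cells were treated with 32 pmol TPA to induce EBV early antigen activation. The test agent was added at 10, 100, 500 or 1000 mol ratio relative to TPA, and Raji cell viability was measured alongside EA activation.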

OVCAR-5 = assay: Cytotoxicity against human OVCAR5 cells after 48 hrs by SRB assay; assay type: functional; conditions: OVCAR-5, 48 h
UACC-257 = assay: Cytotoxicity against human UACC-257 cells after 48 hrs by SRB assay; assay type: functional; conditions: UACC-257, 48 h; in short: as §1
NCI-H23 = assay: Cytotoxicity against human NCI-H23 cells after 48 hrs by SRB assay; assay type: functional; conditions: NCI-H23, 48 h
A549 = assay: Cytotoxicity against human A549 cells after 48 hrs by SRB assay; assay type: functional; conditions: A549, 48 h
Raji [2] = assay: Inhibition of TPA-induced EBV-early antigen activation in human Raji cells at 1000 molar ratio relative to TPA; assay type: cell-based; design: scale not given: the % may be the effect or the level left; conditions: human gammaherpesvirus 4
[3] = Cytotoxicity against human Raji cells assessed as cell viability at 500 molar ratio; assay type: cell-based; conditions: read-out: Activity; in short: as §2
OVCAR-3 = assay: Cytotoxicity against human OVCAR-3 cells after 48 hrs by SRB assay; assay type: functional; conditions: OVCAR-3, 48 h
SK-MEL-2 = assay: Cytotoxicity against human SK-MEL-2 cells after 48 hrs by SRB assay; assay type: functional; conditions: SK-MEL-2, 48 h
[4] = Inhibition of TPA-induced EBV-early antigen activation in human Raji cells relative to TPA; assay type: cell-based, human gammaherpesvirus 4
UACC-62 = assay: Cytotoxicity against human UACC-62 cells after 48 hrs by SRB assay; assay type: functional; conditions: UACC-62, 48 h; in short: as §1
HT-29 = assay: Cytotoxicity against human HT-29 cells after 48 hrs by SRB assay; assay type: functional; conditions: HT-29, 48 h
T47D = assay: Cytotoxicity against human T47D cells after 48 hrs by SRB assay; assay type: functional; in short: as §1
K562 = assay: Cytotoxicity against human K-562 cells after 48 hrs by SRB assay; assay type: functional; conditions: K562, 48 h
786-0 = assay: Cytotoxicity against human 786-0 cells after 48 hrs by SRB assay; assay type: functional; conditions: 786-0, 48 h
IGROV-1 = assay: Cytotoxicity against human IGROV1 cells after 48 hrs by SRB assay; assay type: functional; conditions: IGROV-1, 48 h
Raji [5] = assay: Inhibition of TPA-induced EBV-early antigen activation in human Raji cells at 100 molar ratio relative to TPA; assay type: cell-based; design: scale not given: the % may be the effect or the level left; conditions: human gammaherpesvirus 4
MOLT-4 = assay: Cytotoxicity against human MOLT-4 cells after 48 hrs by SRB assay; assay type: functional; conditions: MOLT-4, 48 h
SF-295 = assay: Cytotoxicity against human SF-295 cells after 48 hrs by SRB assay; assay type: functional; conditions: SF-295, 48 h
BT-549 = assay: Cytotoxicity against human BT-549 cells after 48 hrs by SRB assay; assay type: functional; conditions: BT-549, 48 h
NCI/ADR-RES = assay: Cytotoxicity against human NCI/ADR-RES cells after 48 hrs by SRB assay; assay type: functional
MDA-MB-435 = assay: Cytotoxicity against human MDA-MB-435 cells after 48 hrs by SRB assay; assay type: functional; conditions: MDA-MB-435, 48 h
[6] = Cytotoxicity against human Hs 578T cells after 48 hrs by SRB assay; assay type: functional
HCT-15 = assay: Cytotoxicity against human HCT-15 cells after 48 hrs by SRB assay; assay type: functional; conditions: HCT-15, 48 h
[7] = Cytotoxicity against human HCT 116 cells after 48 hrs by SRB assay; assay type: functional; conditions: HCT-116, 48 h
RPMI-8226 = assay: Cytotoxicity against human RPMI8226 cells after 48 hrs by SRB assay; assay type: functional; conditions: RPMI-8226, 48 h
PC-3 = assay: Cytotoxicity against human PC-3 cells after 48 hrs by SRB assay; assay type: functional; conditions: PC-3, 48 h
TK-10 = assay: Cytotoxicity against human TK-10 cells after 48 hrs by SRB assay; assay type: functional; conditions: TK-10, 48 h; in short: as §1
NCI-H460 = assay: Cytotoxicity against human NCI-H460 cells after 48 hrs by SRB assay; assay type: functional; conditions: NCI-H460, 48 h
NCI-H226 = assay: Cytotoxicity against human NCI-H226 cells after 48 hrs by SRB assay; assay type: functional; conditions: NCI-H226, 48 h
NCI-H322M = assay: Cytotoxicity against human NCI-H322M cells after 48 hrs by SRB assay; assay type: functional
Raji [8] = assay: Inhibition of TPA-induced EBV-early antigen activation in human Raji cells at 10 molar ratio relative to TPA; assay type: cell-based; design: scale not given: the % may be the effect or the level left; conditions: human gammaherpesvirus 4
NCI-H522 = assay: Cytotoxicity against human NCI-H522 cells after 48 hrs by SRB assay; assay type: functional; conditions: NCI-H522, 48 h
HOP-62 = assay: Cytotoxicity against human HOP-62 cells after 48 hrs by SRB assay; assay type: functional; conditions: HOP-62, 48 h
SNB-19 = assay: Cytotoxicity against human SNB-19 cells after 48 hrs by SRB assay; assay type: functional; conditions: SNB-19, 48 h
RXF 393 = assay: Cytotoxicity against human […] cells after 48 hrs by SRB assay; assay type: functional; conditions: RXF 393, 48 h
OVCAR-8 = assay: Cytotoxicity against human OVCAR8 cells after 48 hrs by SRB assay; assay type: functional; conditions: OVCAR-8, 48 h
SF-268 = assay: Cytotoxicity against human SF-268 cells after 48 hrs by SRB assay; assay type: functional; conditions: SF-268, 48 h
MDA-MB-231 = assay: Cytotoxicity against human MDA-MB-231 cells after 48 hrs by SRB assay; assay type: functional; conditions: MDA-MB-231, 48 h
COLO 205 = assay: Cytotoxicity against human COLO205 cells after 48 hrs by SRB assay; assay type: functional; conditions: COLO 205, 48 h
[9] = Cytotoxicity against human Raji cells assessed as cell viability at 10 molar ratio; assay type: cell-based; conditions: read-out: Activity; in short: as §2
SN12C = assay: Cytotoxicity against human SN12C cells after 48 hrs by SRB assay; assay type: functional
EKVX = assay: Cytotoxicity against human EKVX cells after 48 hrs by SRB assay; assay type: functional
Raji [10] = assay: Inhibition of TPA-induced EBV-early antigen activation in human Raji cells at 500 molar ratio relative to TPA; assay type: cell-based; design: scale not given: the % may be the effect or the level left; conditions: human gammaherpesvirus 4
CAKI-1 = assay: Cytotoxicity against human Caki-1 cells after 48 hrs by SRB assay; assay type: functional; conditions: CAKI-1, 48 h
Mus musculus = assay: Antiinflammatory activity against TPA-induced ear edema in mouse; assay type: functional
In short: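 Specific-pathogen-free female ICR mice were housed five per cage at 24 ± 2 °C. Inflammation was induced on the ear with TPA at 1 µg/ear, and the test agent was applied per ear. Ear edema inhibition was expressed as ID50 in mg per ear.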

U-251 = assay: Cytotoxicity against human U251 cells after 48 hrs by SRB assay; assay type: functional; conditions: U-251, 48 h; in short: as §1
[11] = Cytotoxicity against human Raji cells assessed as cell viability at 1000 molar ratio; assay type: cell-based; conditions: read-out: Activity; in short: as §2
Malme-3M = assay: Cytotoxicity against human MALME-3M cells after 48 hrs by SRB assay; assay type: functional
SW-620 = assay: Cytotoxicity against human SW620 cells after 48 hrs by SRB assay; assay type: functional; conditions: SW-620, 48 h
SK-MEL-5 = assay: Cytotoxicity against human SK-MEL-5 cells after 48 hrs by SRB assay; assay type: functional; conditions: SK-MEL-5, 48 h
CCRF-CEM = assay: Cytotoxicity against human CCRF-CEM cells after 48 hrs by SRB assay; assay type: functional

CC1(C)CC[C@]2(C(=O)O)CC[C@]3(C)C(=CC[C@@H]4[C@@]5(C)CC[C@H](O[C@@H]6O[C@H](C(=O)O)[C@@H](O)[C@H](O[C@@H]7O[C@H](CO)[C@H](O)[C@H](O)[C@H]7O)[C@H]6O[C@@H]6O[C@H](CO)[C@@H](O)[C@H](O)[C@H]6O)C(C)(C)[C@@H]5CC[C@]43C)[C@@H]2C1 [CALENDULAGYCOSIDE B]
GI50 (HOP-92): > 100 µM
GI50 (MCF7): 53.5 µM
GI50 (KM12): > 100 µM
GI50 (UO-31): 63.5 µM
viability at 100 molar ratio [1]: > 80%
GI50 (OVCAR-5): > 100 µM
GI50 (UACC-257): > 100 µM
GI50 (NCI-H23): 20.2 µM
GI50 (A549): > 100 µM
Activity (Raji [2]): 5.1%
viability at 500 molar ratio [3]: > 80%
GI50 (OVCAR-3): > 100 µM
GI50 (SK-MEL-2): > 100 µM
IC50 [4]: 470 molar ratio
GI50 (UACC-62): 23 µM
GI50 (HT-29): 40.9 µM
GI50 (T47D): > 100 µM
GI50 (K562): 81.1 µM
GI50 (786-0): > 100 µM
GI50 (IGROV-1): > 100 µM
Activity (Raji [5]): 69.2%
GI50 (MOLT-4): 86.3 µM
GI50 (SF-295): 31 µM
GI50 (BT-549): > 100 µM
GI50 (NCI/ADR-RES): > 100 µM
GI50 (MDA-MB-435): > 100 µM
GI50 [6]: 97.4 µM
GI50 (HCT-15): 94.6 µM
GI50 [7]: > 100 µM
GI50 (RPMI-8226): 50.9 µM
GI50 (PC-3): 20.6 µM
GI50 (TK-10): > 100 µM
GI50 (NCI-H460): > 100 µM
GI50 (NCI-H226): > 100 µM
GI50 (NCI-H322M): 26 µM
Activity (Raji [8]): 100%
GI50 (NCI-H522): 38.4 µM
GI50 (HOP-62): > 100 µM
GI50 (SNB-19): > 100 µM
GI50 (RXF 393): > 100 µM
GI50 (OVCAR-8): > 100 µM
GI50 (SF-268): > 100 µM
GI50 (MDA-MB-231): 45 µM
GI50 (COLO 205): > 100 µM
viability at 10 molar ratio [9]: > 80%
GI50 (SN12C): 84 µM
GI50 (EKVX): > 100 µM
Activity (Raji [10]): 40.3%
GI50 (CAKI-1): > 100 µM
ID50 (Mus musculus): 0.05 mg
GI50 (U-251): 32.3 µM
viability at 1000 molar ratio [11]: 70%
GI50 (Malme-3M): 79.9 µM
GI50 (SW-620): > 100 µM
GI50 (SK-MEL-5): > 100 µM
GI50 (CCRF-CEM): > 100 µM
